Entries after “also recorded” stand apart in the source; their conditions may differ. Values belong to the compound of their own block, whether it stands above or below them.
Key:
[1] = system: brain capillary endothelial cells and astrocytes; conditions: cited from earlier work; for % of initial radioactivity in the abluminal medium: same bovine BBB model
[2] = system: hBLECs of the human BBB model; assay: Toxicity assessment: hBLEC monolayer tightness by Lucifer yellow permeability; assay type: cell-based
Summary of the method: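 Integrity check run alongside transport, on PET inserts in Ringer–HEPES (pH 7.4, 37 °C). Lucifer yellow added luminally with test lipid (1 and 10 µM) or 1% DMSO as toxicity control. Abluminal sampled at 30–180 min, luminal at 180 min. Fluorescence read at ex 490/em 525 nm. Permeability divided by 1.12 cm² insert area gives Pe (cm/min), compared with untreated cells. Mean ± SD, n = 3.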

[3] = Passage / apparent permeability across hBLEC monolayer; assay type: in vitro ADME, human; conditions: human, pH 7.4, apparent coefficient permeability (Papp), 10 μM, 180 min after transport across hBLECs
Summary of the method: (§1)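 Test lipid at 1 or 10 µM in 500 µL Ringer–HEPES (pH 7.4) on the luminal side of hBLEC/pericyte co-culture inserts. Inserts moved to fresh 1.5 mL buffer wells at 30, 60, 120 and 180 min. Media lipids extracted by Bligh–Dyer and quantified by C18 LC-MS. %/min = quantity crossed ÷ initial luminal quantity ÷ time. Papp calculated per an earlier method. Mean ± SD, n = 3.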

hBLECs [4] = assay: as above; assay type: in vitro ADME, human
Summary of the method: as §1

hBLECs [5] = assay: Intracellular accumulation in hBLECs, LC-MS; assay type: in vitro ADME, human; conditions: 180 min after incubation
Summary of the method: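 Human BBB model: cord-blood CD34+-derived endothelial cells on PET inserts, co-cultured ≥6 days with brain pericytes (37 °C, 5% CO2) to give hBLECs. Test lipid at 1 or 10 µM in 500 µL Ringer–HEPES (pH 7.4), luminal side, for 180 min. Cell lipids extracted by Folch method, quantified by C18 LC-MS, and expressed as % of initial concentration. Triplicates.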

brain = conditions: 20-days-old rats, tail vein perfusion 30 s; cited from earlier work
brain DHA = conditions: normal adult mice, dietary; cited from earlier work

Compound: CC/C=C\C/C=C\C/C=C\C/C=C\C/C=C\C/C=C\CCC(=O)OC(COC(C)=O)COP(=O)([O-])OCC[N+](C)(C)C (stereo not drawn) [AceDoPC, 1-acetyl,2-docosahexaenoyl-glycerophosphocholine]
% of initial radioactivity in the abluminal medium [1]: 7.5%

Papp at 180 min, 10 μM [3]: 26 ×10⁻⁶ cm/s | percentage of passage per min (lipids recovered in abluminal medium) (hBLECs [4]; 10 μM, 30 min post-incubation): 0.54% | percentage of passage per min (lipids recovered in abluminal medium) (hBLECs [4]; 10 μM, 120 min post-incubation): 0.40% | apparent coefficient permeability (Papp) (hBLECs [4]; 10 μM, 180 min after transport across hBLECs): 2.604e-05 cm/s | percentage of passage per minute (constant) (hBLECs [4]; constant over the 180 min transport): around 0.5 % per minute | intracellular accumulation in hBLECs (hBLECs [5]; 10 μM): 3.11 ± 1.24%
Compound: CC/C=C\C/C=C\C/C=C\C/C=C\C/C=C\C/C=C\CCC(=O)O [DHA, Docosahexaenoic acid]
toxicity towards hBLECs (from LY permeability) ([2]; 10 μM): absence of toxicity | intracellular accumulation in hBLECs (hBLECs [5]; 1 μM): lower than the limit of detection; also recorded: under the limit of quantification | recovered in the brain, % of injected radioactivity (brain): 0.3–0.4% | % of initial radioactivity in abluminal medium ([1]; 5 μM, incubation 240 min): 5% | % of initial radioactivity in the abluminal medium [1]: 4.5% | increase of levels of brain DHA (brain DHA): did not significantly increase

Compound: CC/C=C\C/C=C\C/C=C\C/C=C\C/C=C\C/C=C\CCC(=O)O[C@H](COC(=O)CCCCCCCCCCCCCCC)COP(=O)([O-])OCC[N+](C)(C)C [PC-DHA, 1-palmitoyl,2-docosahexaenoyl-sn-glycero-3-phosphatidylcholine]
% of initial radioactivity in the abluminal medium [1]: 4%

Compound: Lucifer Yellow
BBB permeability to Lucifer yellow (control permeability) ([2]; control cells, absence of test lipids, 180 min): 0.55 ± 0.06 x 10^−3 cm min^−1

Reference: article PMC11483317 (Heliyon, 2024)
